Source: ChEMBL document CHEMBL1268845, “A convenient synthesis and molecular modeling study of novel purine and pyrimidine derivatives as CDK2/cyclin A3 inhibitors” (Bioorg Med Chem, 2010)

What was measured:
[1] = tested on: CDK2/cyclin A3 (Marthasterias glacialis); experiment: Inhibition of starfish CDK2/cyclin A3 by ELISA
[2] = Cytotoxicity against mouse EAC cells after 48 hrs; type: functional; conditions: Ehrlich
In short: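 EAC cells were harvested by needle aspiration of ascitic fluid from pre-inoculated female Swiss albino mice and maintained by weekly intraperitoneal transplantation. They were suspended in saline at 2.5 × 10^6 per mL and exposed for 48 h to serial dilutions from 10^-9 to 10^-4 M in DMSO/saline. The read-out was GI50.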

Compound	IC50 [1] [µM]	GI50 [2] [µM]
COc1cc(OC)c(/C=N/c2c(C#N)nc(=O)[nH]c2NS(=O)(=O)c2ccc(C)cc2)c(OC)c1	38	16
COc1cc(/C=N/C(C#N)=C(/C#N)NC(=O)NS(=O)(=O)c2ccc(C)cc2)cc(OC)c1	42	25
COc1cc(/C=N/c2c(C#N)nc(=O)[nH]c2NS(=O)(=O)c2ccc(C)cc2)cc(OC)c1	35	19
Nc1nc(OC[C@H]2CCC(=O)N2)c2nc[nH]c2n1	35	18
COc1cccc(/C=N/C(C#N)=C(/C#N)NC(=O)NS(=O)(=O)c2ccc(C)cc2)c1OC	43	27
COc1ccc(/C=N/c2c(C#N)nc(=O)[nH]c2NS(=O)(=O)c2ccc(C)cc2)cc1	39	17
Cc1ccc(S(=O)(=O)n2c3c([nH]c2=O)C(C(N)=O)=NC(C)(C)N3)cc1	14	15
COc1ccc(/C=N/C(C#N)=C(/C#N)NC(=O)NS(=O)(=O)c2ccc(C)cc2)cc1	39	10
CC(=O)CC1(C)N=C(C(N)=O)c2[nH]c(=O)n(S(=O)(=O)c3ccc(C)cc3)c2N1 (stereo unspecified)	13	16
Cc1ccc(S(=O)(=O)NC(=N)c2[nH]c(=O)[nH]c2C#N)cc1	45	28
COc1cc(OC)c(/C=N/C(C#N)=C(/C#N)NC(=O)NS(=O)(=O)c2ccc(C)cc2)c(OC)c1	38	26
COc1cccc(/C=N/c2c(C#N)nc(=O)[nH]c2NS(=O)(=O)c2ccc(C)cc2)c1OC	36	21
Cc1ccc(S(=O)(=O)NC(=O)N/C(C#N)=C(\N)C#N)cc1	32	12
